Experimental data: the EternaBench riboswitch data

Test system: MS2 coat protein
Assay: apparent Kd, MS2 coat protein; higher = weaker binding; RNA-MaP array; FMN 200 µM where present
Summary of the method: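 Each design was made on Illumina sequencing-chip clusters by stalled E. coli RNA polymerase and titrated with SNAP-549-labelled MS2 coat protein from 0.7 or 1.5 nM, doubling to 3 µM, in the absence and then the presence of constant ligand. The buffer was 100 mM Tris-HCl pH 7.5, 80 mM KCl, 4 mM MgCl2, BSA, DTT, yeast tRNA and Tween-20. The apparent Kd is the median of filtered per-cluster fits of binding curves, with green signal normalised to red-channel RNA signal and control-cluster median Fmax.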

[1] = designed as: OFF switch for flavin mononucleotide, no ligand
[2] = ligand present: flavin mononucleotide, designed as: OFF switch for flavin mononucleotide
[3] = designed as: ON switch for flavin mononucleotide, no ligand
[4] = ligand present: flavin mononucleotide, designed as: ON switch for flavin mononucleotide

| Sequence | apparent Kd [1] [nM] | apparent Kd [2] [nM] | apparent Kd [3] [nM] | apparent Kd [4] [nM] |
| --- | --- | --- | --- | --- |
| UAGCUUGAUUCUCGUGUAUACAUGAGGAUCACCCAUGUGACGCAGGAUAUAGGCGUGUUAGUAGCCUAGAAGGGCGAGCAGCGU | 153 | 235 |  |  |
| UAGGACUACGUAGGAUAUGUAGUUGAUUUCUACAUGAGGAUCACCCAUGUUUGCAUUUUAUUAGGACAGAAGGACGUGGUAAAU |  |  | 16.1 | 7.36 |
| UAGGACUACGUAGGAUAUUAAAUCAUGUACUACAUGAGGAUCACCCAUGUUAAUUUAUCAUCAGCUGAGAAGGACGUGGUAAAU |  |  | 104 | 61.7 |
| UAGGUCAUCUGAGGAUAUCGAACUCAAAGGCUACGAGAAGGCAGACUGACAUGAGGAUCACCCAUGUACCGGGAAGAUGCCUCC | 14.6 | 130 |  |  |
| UAGUGCGUUAGAGGAUAUUCAAGGUGAAAAAAAAAUACAUGAGGAUCACCCAUGUAAAAACAUGAGGAGAAGGCUGAUGUGCUA |  |  | 38.6 | 27.6 |
| UAGUGCGUUAGAGGAUAUUCUAAAAUAAAAUAAAAGACAUGAGGAUCACCCAUGUAUGUACAUGGGAAGAAGGCUGAUGUGCUA |  |  | 438 | 51.4 |
| UAGUGGCAAGGAUAUACAGAGGAGAGGAUUGCAAGAGGUGGACAUGAGGAUCACCCAUGUAGAAGGUGCAGAGA | 239 | 281 |  |  |
| UAUAACUAACAGAAGGGUAUUUGGGAUCAUUAUUAGGAGGAAAUACUAUACAGGAUAUGUAAUACAUGAGGAUCACCCAUGUUC |  |  | 20 | 15.7 |
| UAUAAUAUUAUAGGAUAUGGAUACGAUACGUAUCCAGAAGGGUGAUUAUAAUAUAAUCUAUACAUGAGGAUCACCCAUGUUUAU |  |  | 228 | 98 |
| UAUAAUCGAGGAUAUACAUGAGGAUCACCCAUGUGUUGCCGCGUGACAUGAUCGUCAGGUAGAAGGCGAUUAUA | 189 | 39.7 |  |  |
| UAUAAUUAGUAGAAGGACGGUGAGUAAGAGGUCGUAGGAUAUACAACUGACAUGAGGAUCACCCAUGUGUGUAUGUUGGGAAGG | 11.1 | 9.9 |  |  |
| UAUAUACAUGAGGAUCACCCAUGUAAGGAUAUGCAUUAUUAUUAUUAUUAUUAUUAUUGCAGAAGGUACAAUAU | 40.7 | 39.3 |  |  |
| UAUAUAUAGUAAGGAUAUGUAAUUAUUUUAUGAACAGAAGGUACUGACAUGAGGAUCACCCAUGUUUUAGUGUGGGCAUGUAGA | 82.9 | 119 |  |  |
| UAUAUAUAGUAAGGAUAUGUAUAUACUUUAUAAACAGAAGGUACUGACAUGAGGAUCACCCAUGUUUUAGUGUGGGCAUGUAGA | 75.9 | 102 |  |  |
| UAUAUAUAGUAAGGAUAUGUAUAUAUUUAAUAAACAGAAGGUACUGACAUGAGGAUCACCCAUGUUUUAGUGUGGGCAUGUAGA | 74.1 | 110 |  |  |
| UAUAUAUAGUAAGGAUAUGUAUUAAUUUUAGAAACAGAAGGUACUGACAUGAGGAUCACCCAUGUUUUAGUGUGGGCAUGUAGA | 98.3 | 147 |  |  |
| UAUAUGUCAGGAUAUCGAUUGGAAUGGAAUUCGGUUCUGGUUGAGAAGGGACAUGAGGAUCACCCAUGUUUUUC | 27.6 | 84.4 |  |  |
| UAUAUGUCAGGAUAUCGAUUGGUACGGGAUUCGGUACUGGUUGAGAAGGGACAUGAGGAUCACCCAUGUUUUUC | 37.8 | 162 |  |  |
| UAUAUUAUUAUAGGAUAUGGAUAUGAUGCAUAUCCAGAAGGGUGAUUAUAAUAUAAUCUAUACAUGAGGAUCACCCAUGUUUAU |  |  | 216 | 78.5 |
| UAUGAACAUGAGGAUCACCCAUGUGGAAAGGACACAGGAUAUCAUCUCGCACGUGCGAUAUGAGAAGGGUGAUGGU |  |  | 117 | 180 |
| UAUGGUAAAGUCAGGAUAUACGUACAUCAUUCUAGGUAGAAGGGACAUGAGGAUCACCCAUGUAUGGUAGUGUU | 62.2 | 67.6 |  |  |

| Sequence | apparent Kd [1] [nM] | apparent Kd [2] [nM] | apparent Kd [3] [nM] | apparent Kd [4] [nM] |
| --- | --- | --- | --- | --- |
| UAUGGUUAAGUCAGGAUAUACGUGCAGAUAUCUGAGUAGAAGGGACAUGAGGAUCACCCAUGUAUGGUAGUGUU | 79.9 | 132 |  |  |
| UAUGUAUCCUCGGGAUCCACAUGAGGAUCACCCAUGUAGACUCAGGAUAUCCAAUGCGUUGACAGGGAGAAGGGAGUUCGCAUG | 44.2 | 36.2 |  |  |
| UAUGUAUUCGUAGGAUAUCCGUCGAGACCGUGUGGAGAAGGACGAACAUGAGGAUCACCCAUGUAUCAUGGUGUAGACAAUUUU | 47.4 | 186 |  |  |
| UAUGUAUUCGUAGGAUAUCCGUUAAAACCGUGUGGAGAAGGACGAACAUGAGGAUCACCCAUGUAUCAUGGUGUAGACAAUUUU | 170 | 460 |  |  |
| UAUGUGAGAGGAUAUACUGAACCCAACCUAGAUUCUCACGAACAUGAGGAUCACCCAUGUAGAAGGCUCCGUGU | 124 | 394 |  |  |
| UAUUAAUAAUAAGGAUAUACGUCACUGCUUCGGCAGUGUGGUAAGAUCACAUGAGGAUCACCCAUGUAGAAGGAAUAUAAAAUU | 11.2 | 9.26 |  |  |
| UAUUAAUACGAAGGAUAUGGUUACAUGAGGAUCACCCAUGUAUGUAUAUUGAUCUAGUUUUUUAACCAGAAGGUCGUGAGUAAA | 30.6 | 48.6 |  |  |
| UAUUAAUACGAAGGAUAUGGUUACAUGAGGAUCACCCAUGUAUGUAUUUUGAUCUAAUAAUUUAACCAGAAGGUCGAAUAUAAA | 40.6 | 77.3 |  |  |
| UAUUAUAUGGAGAAGGACAUGAGGAUCACCCAUGUCGCCGGGCCCGGGAAACCGGGCCCGGCCAUGUAGGAUAUCCGUAUGGUA | 6 | 7.96 |  |  |
| UAUUGACAAGGAUAUUUGCGUAGUAACAUGAGGAUCACCCAUGUGAUACUAUGGAGCUCGAAAGAAGGUGUGCGAG | 20.5 | 22.8 |  |  |
| UAUUUUAACUAAGGAUAUCUAUAUUAUGUUGAAACAUGAGGAUCACCCAUGUUCAUGAUAUUAUAGGAGAAGGUAGAUGAAUAA |  |  | 6.59 | 5.44 |
| UCAACCAGCGCCAGUUGAACAUGAGGAUCACCCAUGUACUCCAGAAGGCCGCCCAAGAACGGAGUGGAGGAUAUGGAGGUUCUC |  |  | 28.5 | 18.4 |
| UCAAUCAUGUAAGGAUAUGCAGCCGAAACGGCUGCAGAAGGUACUAUAAUUACAUGAGGAUCACCCAUGUUAUAAAAUUUAUAU |  |  | 169 | 35.2 |
| UCAAUUCUGACAUCCUUAUUACAUGAGGAUCACCCAUGUUGUGAGGAUAUCCCAACCCACGGUCAGGAGAAGGCACAUAGAGGG | 5.5 | 5.9 |  |  |
| UCACGUCGCCAAGGAUAUACCCGAAGAUCCAUGGUAGAAGGUGGUGACAUGAGGAUCACCCAUGUCCGCGCGGACAAGUGUGCU | 66 | 14.7 |  |  |
| UCAGCGGUGCAAGGAUAUAACACAAUUGUCCUUAGUCGAGACGAGUGACAUGAGGAUCACCCAUGUUAGAAGGUGUCCUGCUGG | 72 | 326 |  |  |
| UCAUACAUGAGGAUCACCCAUGACAUGAGGAUCACCCAUGUGCAGGAUAUACGUGAUAUAAUAUAGUAGAAGGGCAGACCAAAA | 42.8 | 55.1 |  |  |
| UCAUACGUUGAGGAUAUGUCAGUUAGUAUAUUUACAGAAGGCGAUACAUGAGGAUCACCCAUGUUUAUGGGCAU | 219 | 298 |  |  |
| UCAUAUAUACAAGGAUAUCAAUGAUUUGUAGAUCCUACAUGAGGAUCACCCAUGUUUUUAUAUUUUGAGAAGGUGUAGUGUCUU |  |  | 178 | 352 |
| UCAUAUAUACAAGGAUAUCAAUUAUUUAUACAUCCUACAUGAGGAUCACCCAUGUUUUUAUAUUUUGAGAAGGUGUAAUGUCUU |  |  | 21.1 | 27.5 |
